From ChEMBL document CHEMBL1123478, “Synthesis and antineoplastic activity of bis[[[(alkylamino)carbonyl]oxy]methyl]-substituted 3-pyrrolines as prodrugs of tumor inhibitory pyrrole bis(carbamates)” (1986)
“And” between values parts separate entries of the source, which are not always exact repeats. Equal entries are not always repeated.

Legend:
Mus musculus [1] = experiment: Body weight difference the relation of the test animal to control animal weight was calculated at the 120 mg/kg doses; format: functional
Method in brief: (§1)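 P388 leukemia ascitic fluid implanted intraperitoneally into CD2F1 mice. Dosing was intraperitoneal, starting 24 h after inoculation, once daily for five doses, as a suspension in saline and Tween 80 made fresh each day. Some compounds were given in Klucel (hydroxypropylcellulose) or in saline/Tween/alcohol instead. Acute toxicity was checked on day 5 and the study was evaluated on day 30.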

P388 [2] = experiment: Compound was tested for antitumor activity against P388 lymphocytic leukemia at the dose 60 mg/kg; format: functional, Mus musculus; method in brief: as §1
P388 [3] = experiment: Compound was tested for antitumor activity against P388 lymphocytic leukemia at the dose 120 mg/kg; format: functional, Mus musculus; method in brief: as §1
Mus musculus [4] = experiment: Body weight difference the relation of the test animal to control animal weight was calculated at the 30 mg/kg doses; format: functional; method in brief: as §1
Mus musculus [5] = experiment: Tumor cell population at the end of treatment relative to its size at the beginning of the treatment was calculated at the 15 mg/kg doses; format: functional; method in brief: as §1
P388 [6] = experiment: Compound was tested for antitumor activity against P388 lymphocytic leukemia at the dose 15 mg/kg; format: functional, Mus musculus; method in brief: as §1
Mus musculus [7] = experiment: Body weight difference the relation of the test animal to control animal weight was calculated at the 15 mg/kg doses; format: functional; method in brief: as §1
Mus musculus [8] = experiment: Body weight difference the relation of the test animal to control animal weight was calculated at the 60 mg/kg doses; format: functional; method in brief: as §1
[9] = Rate constants were calculated for the compound by linear regression analysis
Mus musculus [10] = experiment: Tumor cell population at the end of treatment relative to its size at the beginning of the treatment was calculated at the 30 mg/kgd oses; format: functional; conditions: dose 30 mg/kg; method in brief: as §1
P388 [11] = experiment: Compound was tested for antitumor activity against P388 lymphocytic leukemia at the dose 30 mg/kg; format: functional, Mus musculus; method in brief: as §1
P388 [12] = experiment: Compound was tested for antitumor activity against P388 lymphocytic leukemia at the dose 240 mg/kg; format: functional, Mus musculus; method in brief: as §1
Mus musculus [13] = experiment: Body weight difference the relation of the test animal to control animal weight was calculated at the 240 mg/kg doses; format: functional; method in brief: as §1
Mus musculus [14] = experiment: Body weight difference the relation of the test animal to control animal weight was calculated at the 50 mg/kg doses; format: functional; method in brief: as §1
Mus musculus [15] = experiment: Body weight difference the relation of the test animal to control animal weight was calculated at the 100 mg/kg doses; format: functional; method in brief: as §1
P388 [16] = experiment: Compound was tested for antitumor activity against P388 lymphocytic leukemia at the dose 400 mg/kg; format: functional, Mus musculus; method in brief: as §1
P388 [17] = experiment: Compound was tested for antitumor activity against P388 lymphocytic leukemia at the dose 50 mg/kg; format: functional, Mus musculus; method in brief: as §1
P388 [18] = experiment: Compound was tested for antitumor activity against P388 lymphocytic leukemia at the dose 200 mg/kg; format: functional, Mus musculus; method in brief: as §1
Mus musculus [19] = experiment: Body weight difference the relation of the test animal to control animal weight was calculated at the 400 mg/kg doses; format: functional; method in brief: as §1
Mus musculus [20] = experiment: Body weight difference the relation of the test animal to control animal weight was calculated at the 200 mg/kg doses; format: functional; method in brief: as §1
P388 [21] = experiment: Compound was tested for antitumor activity against P388 lymphocytic leukemia at the dose 100 mg/kg; format: functional, Mus musculus; method in brief: as §1
P388 [22] = experiment: Compound was tested for antitumor activity against P388 lymphocytic leukemia at the dose 25 mg/kg; format: functional, Mus musculus; method in brief: as §1
Mus musculus [23] = experiment: Tumor cell population at the end of treatment relative to its size at the beginning of the treatment was calculated at the 25 mg/kg doses; format: functional; method in brief: as §1
Mus musculus [24] = experiment: Tumor cell population at the end of treatment relative to its size at the beginning of the treatment was calculated at the 50 mg/kg doses; format: functional; method in brief: as §1
Mus musculus [25] = experiment: Tumor cell population at the end of treatment relative to its size at the beginning of the treatment was calculated at the 100 mg/kg doses; format: functional; method in brief: as §1
Mus musculus [26] = experiment: Tumor cell population at the end of treatment relative to its size at the beginning of the treatment was calculated at the 12.5 mg/kg doses; format: functional; method in brief: as §1
P388 [27] = experiment: Compound was tested for antitumor activity against P388 lymphocytic leukemia at the dose 12.5 mg/kg; format: functional, Mus musculus; method in brief: as §1
Mus musculus [28] = experiment: Body weight difference the relation of the test animal to control animal weight was calculated at the 12.5 mg/kg doses; format: functional; method in brief: as §1
Mus musculus [29] = experiment: Body weight difference the relation of the test animal to control animal weight was calculated at the 25 mg/kg doses; format: functional; method in brief: as §1
Mus musculus [30] = experiment: Tumor cell population at the end of treatment relative to its size at the beginning of the treatment was calculated at the 7.5 mg/kg doses; format: functional; method in brief: as §1
P388 [31] = experiment: Compound was tested for antitumor activity against P388 lymphocytic leukemia at the dose 7.5 mg/kg; format: functional, Mus musculus; method in brief: as §1
Mus musculus [32] = experiment: Body weight difference the relation of the test animal to control animal weight was calculated at the 7.5 mg/kg doses; format: functional; method in brief: as §1
Mus musculus [33] = experiment: Tumor cell population at the end of treatment relative to its size at the beginning of the treatment was calculated at the 150 mg/kg doses; format: functional; conditions: dose 15 mg/kg; in the assay text read “15 mg/kg doses” for “150 mg/kg doses”; method in brief: as §1
Mus musculus [34] = experiment: Tumor cell population at the end of treatment relative to its size at the beginning of the treatment was calculated at the 60 mg/kg doses; format: functional; method in brief: as §1

Question: Which results are given for COc1ccc(C2C(COC(=O)NC(C)C)=C(COC(=O)NC(C)C)CN2C)cc1 (centres undefined)?
Answer: BDW (Mus musculus [1]; 120 mg/kg): -1.9 g and -1.2 g; T/C (P388 [2]): 158%; T/C (P388 [3]): 110%

Question: With CC(C)NC(=O)OCc1cn(C)c(-c2ccc(F)cc2)c1COC(=O)NC(C)C as the compound, how does the BDW (Mus musculus [4]) read?
Answer: Its BDW is -2.2 g.

Question: What about the KE (Mus musculus [5]) of the same compound?
Answer: Its KE is 0.04.

Question: What about the T/C (P388 [6]) of the same compound?
Answer: Its T/C is 145%.

Question: What about the BDW (Mus musculus [7]) of the same compound?
Answer: The BDW was -0.4 g.

Question: And the BDW (Mus musculus [8])?
Answer: The BDW was -2.7 g.

Question: And the K' [9]?
Answer: The K' was 0.0516 abs/time.

Question: And the KE (Mus musculus [10])?
Answer: The KE was 0.21.

Question: And the T/C (P388 [11])?
Answer: Its T/C is 188%.

Question: For CC(C)NC(=O)OCC1=C(COC(=O)NC(C)C)C(c2ccc(F)cc2)N(C)C1 (centres undefined), which BDW (Mus musculus [1]) is on record?
Answer: The BDW was -2.7 g.

Question: And the T/C (P388 [2])?
Answer: Its T/C is 112%.

Question: And the BDW (Mus musculus [8])?
Answer: Its BDW is -0.2 g.

Question: And the T/C (P388 [12])?
Answer: The T/C was 137%.

Question: And the T/C (P388 [3])?
Answer: The T/C was 131%.

Question: What about the BDW (Mus musculus [13]) of the same compound?
Answer: Its BDW is -2.7 g.

Question: Which results are given for CC(C)NC(=O)OCC1=C(COC(=O)NC(C)C)C(C)(C)N(C)C1c1ccccc1 (centres undefined)?
Answer: BDW (Mus musculus [14]): 0.5 g; BDW (Mus musculus [15]): -0.3 g; T/C (P388 [16]): 107%; T/C (P388 [17]): 108%; T/C (P388 [18]): 108%; BDW (Mus musculus [19]): -2.3 g; BDW (Mus musculus [20]): -0.1 g; T/C (P388 [21]): 113%

Question: Which BDW (Mus musculus [14]) does the source give for CC(C)NC(=O)OCC1=C(COC(=O)NC(C)C)[C@@H](c2ccccc2)N(C)[C@H]1c1ccccc1 here?
Answer: Its BDW is -2.3 g.

Question: What about the T/C (P388 [22]) of the same compound?
Answer: The T/C was 139%.

Question: What about the KE (Mus musculus [23]) of the same compound?
Answer: Its KE is 0.16.

Question: And the KE (Mus musculus [24])?
Answer: The KE was 0.53.

Question: And the KE (Mus musculus [25])?
Answer: Its KE is 3.06.

Question: What about the BDW (Mus musculus [15]) of the same compound?
Answer: Its BDW is -3 g.

Question: And the KE (Mus musculus [26])?
Answer: The KE was -0.9.

Question: What about the T/C (P388 [27]) of the same compound?
Answer: Its T/C is 120%.

Question: What about the BDW (Mus musculus [28]) of the same compound?
Answer: The BDW was 0 g.

Question: And the T/C (P388 [17])?
Answer: The T/C was 145%.

Question: And the BDW (Mus musculus [29])?
Answer: Its BDW is -1.2 g.

Question: What about the T/C (P388 [21]) of the same compound?
Answer: The T/C was 189%.

Question: For CC(C)NC(=O)OCc1cn(C)c(-c2ccccc2)c1COC(=O)NC(C)C, which BDW (Mus musculus [4]) is on record?
Answer: Its BDW is -2.3 g.

Question: What about the KE (Mus musculus [30]) of the same compound?
Answer: The KE was -0.04.

Question: What about the KE (Mus musculus [5]) of the same compound?
Answer: Its KE is -0.04.

Question: And the T/C (P388 [6])?
Answer: The T/C was 148%.

Question: What about the BDW (Mus musculus [7]) of the same compound?
Answer: Its BDW is -0.1 g.

Question: And the BDW (Mus musculus [1])?
Answer: The BDW was -4.6 g.

Question: What about the T/C (P388 [31]) of the same compound?
Answer: The T/C was 127%.

Question: And the BDW (Mus musculus [8])?
Answer: The BDW was -4 g.

Question: And the K' [9]?
Answer: The K' was 0.0935 abs/time.

Question: What about the KE (Mus musculus [10]) of the same compound?
Answer: Its KE is -0.15.

Question: And the T/C (P388 [11])?
Answer: The T/C was 100%.

Question: What about the BDW (Mus musculus [32]) of the same compound?
Answer: The BDW was 0.1 g.

Question: For COc1ccc(-c2c(COC(=O)NC(C)C)c(COC(=O)NC(C)C)cn2C)cc1, which BDW (Mus musculus [4]) is on record?
Answer: The BDW was 0.4 g.

Question: What about the T/C (P388 [6]) of the same compound?
Answer: Its T/C is 123%.

Question: What about the BDW (Mus musculus [7]) of the same compound?
Answer: The BDW was 0 g.

Question: And the KE (Mus musculus [33])?
Answer: The KE was -0.06.

Question: What about the T/C (P388 [2]) of the same compound?
Answer: The T/C was 164%.

Question: What about the BDW (Mus musculus [8]) of the same compound?
Answer: Its BDW is -0.8 g.

Question: What about the K' [9] of the same compound?
Answer: The K' was 0.231 abs/time.

Question: What about the KE (Mus musculus [10]) of the same compound?
Answer: Its KE is -0.08.

Question: And the T/C (P388 [11])?
Answer: The T/C was 117%.

Question: What about the KE (Mus musculus [34]) of the same compound?
Answer: The KE was 0.1.
